# Reference: publication PMC9272583 (European Journal of Medicinal Chemistry, 2022)
# Like-named read-outs stand apart in the source and are kept apart here.
# Columns and labels:
# SARS-CoV-2 M^pro [1] = target: T1, SARS-CoV-2 M^pro (Severe acute respiratory syndrome coronavirus 2, UniProt P0DTD1); assay: SARS-CoV-2 Mpro mass adduct measurement; format: binding; conditions: ESI-TOF, 100 μM compound
# How it was run: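 Test compound (100 μM) was incubated with active recombinant Mpro (3 μM; bacterially expressed, Ni-NTA then size-exclusion purified) in 50 mM Tris-HCl pH 7.4, 100 mM NaCl, 20% v/v ethylene glycol, 0.0016% Brij 58. Analysis was by LC-ESI-TOF MS on a C18 column: water/acetonitrile with 0.1% formic acid, 10→95% B over 4 min, 0.3 mL/min. Negative mode, Na-formate external calibration.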
# [2] = Parallel artificial membrane permeability assay; format: in vitro ADME; conditions: PAMPA
# DENV-2 protease = target: T2, DENV-2 protease (Dengue virus type 2, UniProt P29990); assay: Compound stability against DENV-2 protease; conditions: 8 h of incubation in DENV assay buffer, HPLC
# T2 sequence (P29990 1476-1653 limits assumed): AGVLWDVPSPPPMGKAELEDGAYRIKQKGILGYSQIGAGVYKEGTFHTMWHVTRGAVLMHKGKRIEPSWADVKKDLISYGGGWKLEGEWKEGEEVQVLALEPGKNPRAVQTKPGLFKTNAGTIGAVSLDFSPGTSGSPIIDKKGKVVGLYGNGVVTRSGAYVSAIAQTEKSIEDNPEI
# SARS-CoV-2 M^pro [3] = target: T1, SARS-CoV-2 M^pro; assay: SARS-CoV-2 Mpro fluorogenic; format: biochemical; conditions: for inhibition at 50 µM: 0.25 h, read-out: SARS-CoV-2 M^pro % (50 μM); for time dependent inhibition: 12.5 μM; for competitive binding (Cheng-Prusoff plots): increasing substrate concentration
# DENV serotype 2 protease = DENV serotype 2 protease (Dengue virus type 2, UniProt P29990); assay: DENV2 reporter gene assay; format: cell-based; conditions: for inhibition at 12.5 µM: HeLa, 24 h, read-out: DENV2proHeLa % (12.5 μM)
# How it was run: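 Stable DENV2proHeLa cells (DMEM, 10% heat-inactivated FCS, antibiotics) were seeded at 2 x 10^4 per well, dosed at once and incubated 24 h at 37 °C. Cells were lysed 15 min at room temperature, then coelenterazine (2.75 μM in PBS) was injected and luciferase read for 5 s. Triplicates; % inhibition vs untreated control. EC50 from a 4-parameter fit after background subtraction (cell-free wells).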
# DENV2proHeLa cells = assay: Cytotoxicity in DENV2proHeLa cells; format: cell-based
# How it was run: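 HeLa cells stably carrying the DENV2 protease reporter, kept in DMEM with 10% heat-inactivated FCS, penicillin and streptomycin. Cells were seeded at 2 x 10^4 per well and given compound dilutions straight away. Plates ran in parallel with the reporter assay for 24 h at 37 °C. Viability was read by CellTiter-Blue, with each concentration in triplicate.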
# DENV serotype 2 = conditions: DENV-2 titer reduction; cited from earlier work
# SARS-CoV-2 M^pro [4] = target: T1, SARS-CoV-2 M^pro; assay: Compound stability against SARS-CoV-2 Mpro; conditions: 8 h of incubation in assay buffer, HPLC
# SARS-CoV-2 M^pro [5] = target: T1, SARS-CoV-2 M^pro; assay: SARS-CoV-2 Mpro Michaelis-Menten kinetics; format: biochemical; conditions: Michaelis-Menten plot
# SARS-CoV-2 M^pro [6] = target: T1, SARS-CoV-2 M^pro; assay: Dilution experiment; format: biochemical; conditions: preincubated 100 μM for 2 h, diluted to 3 μM
# [7] = read-out: DENV2proHeLa EC50, reporter gene assay in HeLa cells
# Sequence of DENV serotype 2 protease (P29990 1346-1475): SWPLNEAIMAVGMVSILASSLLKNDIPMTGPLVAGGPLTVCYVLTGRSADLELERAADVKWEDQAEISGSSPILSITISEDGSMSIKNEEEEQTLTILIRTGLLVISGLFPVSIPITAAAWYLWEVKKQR
# Sequence of DENV serotype 2 protease (P29990 1476-2093): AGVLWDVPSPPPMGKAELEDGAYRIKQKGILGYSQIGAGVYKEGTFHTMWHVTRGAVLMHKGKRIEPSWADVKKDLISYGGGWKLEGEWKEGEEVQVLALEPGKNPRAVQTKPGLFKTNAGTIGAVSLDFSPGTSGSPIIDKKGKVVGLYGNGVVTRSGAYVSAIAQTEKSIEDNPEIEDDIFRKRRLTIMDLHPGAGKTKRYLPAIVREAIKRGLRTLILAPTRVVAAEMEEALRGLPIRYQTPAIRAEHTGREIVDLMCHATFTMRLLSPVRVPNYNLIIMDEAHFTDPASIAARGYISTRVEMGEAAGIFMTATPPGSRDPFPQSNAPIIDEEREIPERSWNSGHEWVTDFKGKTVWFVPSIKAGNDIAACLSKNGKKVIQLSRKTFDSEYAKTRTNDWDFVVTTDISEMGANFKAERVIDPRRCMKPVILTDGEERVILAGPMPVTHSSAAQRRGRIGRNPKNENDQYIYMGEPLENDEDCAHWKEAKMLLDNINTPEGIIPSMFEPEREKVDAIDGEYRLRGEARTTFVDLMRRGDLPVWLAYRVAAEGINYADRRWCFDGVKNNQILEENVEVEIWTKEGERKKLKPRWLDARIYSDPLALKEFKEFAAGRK
compound,measurement,setting,value
CC(C)(C)NC(=O)N[C@H](C(=O)N1C[C@H]2[C@@H]([C@H]1C(=O)NC(CC1CCC1)C(=O)C(N)=O)C2(C)C)C(C)(C)C (some centres unmarked) [boceprevir],mass adducts with SARS-CoV-2 M^pro,SARS-CoV-2 M^pro [1],adducts were found
"O=C(Nc1ccc2c(c1)B(O)OC2)c1ccc(OCc2ccc(Cl)cc2)cc1 [Compound 20, 4-((4-Chlorobenzyl)oxy)-N-(1-hydroxy-1,3-dihydrobenzo[c][1,2]oxaborol-6-yl)benzamide]",passive membrane permeability (in words),[2],passive permeability
same,stability against DENV-2 protease,DENV-2 protease,no decrease in the compound AUC
"O=C(Nc1cccc(B(O)O)c1)c1cccc(OCc2ccccc2)c1 [Compound 26, (3-(3-(Benzyloxy)benzamido)phenyl)boronic acid]",passive membrane permeability (in words),[2],passive permeability
"N#Cc1ccc(COc2cccc(C(=O)Nc3ccc4c(c3)B(O)OC4)c2)cc1 [Compound 31, 3-((4-Cyanobenzyl)oxy)-N-(1-hydroxy-1,3-dihydrobenzo[c][1,2]oxaborol-6-yl)benzamide]",inhibition at 50 µM,SARS-CoV-2 M^pro [3],31.7 ± 3.6%
same,EC50,DENV serotype 2 protease,4.1 ± 0.2 µM
same,inhibition at 12.5 µM,DENV serotype 2 protease,82.2 ± 3.7%
same,passive membrane permeability (in words),[2],passive permeability
"CCCCCC(=O)NC(C(=O)NCc1ccc(NC(=N)N)cc1)c1ccc(OCc2ccccc2)cc1 (centres unmarked) [NK-189, reference compound]",DENV2proHeLa % (12.5 μM),"DENV serotype 2 protease; inhibitor 12.5 μM, reporter gene assay in HeLa cells",79.3 ± 9.7%
same,EC50,DENV serotype 2 protease; [7],0.6 ± 0.1 µM
same,CC50,DENV2proHeLa cells,> 50 µM
same,antiviral activity of the reference substance,DENV serotype 2,0.89 µM
"N=C(N)Nc1ccc2c(c1)B(O)OC2 [Compound 4, 1-(1-Hydroxy-1,3-dihydrobenzo[c][1,2]oxaborol-6-yl)guanidine]",Hill slope of dose-response curve,SARS-CoV-2 M^pro [3],1.15 ± 0.07
same,passive membrane permeability (in words),[2],no permeability
"O=C(Nc1ccc2c(c1)B(O)OC2)c1cccc(OCC2CCCCC2)c1 [Compound 34, 3-(Cyclohexylmethoxy)-N-(1-hydroxy-1,3-dihydrobenzo[c][1,2]oxaborol-6-yl)benzamide]",EC50,DENV serotype 2 protease,3.4 ± 0.5 µM
"O=C(Nc1ccc2c(c1)B(O)OC2)c1cccc(OCc2ccccc2)n1 [Compound 28, 6-(Benzyloxy)-N-(1-hydroxy-1,3-dihydrobenzo[c][1,2]oxaborol-6-yl)picolinamide]",inhibition at 50 µM,SARS-CoV-2 M^pro [3],55.5 ± 7%
same,inhibition at 12.5 µM,DENV serotype 2 protease,85.2 ± 4.1%
same,EC50,DENV serotype 2 protease; [7],2.5 ± 0.2 µM
"COc1cccc(COc2cccc(C(=O)Nc3ccc4c(c3)B(O)OC4)c2)c1 [Compound 30, N-(1-Hydroxy-1,3-dihydrobenzo[c][1,2]oxaborol-6-yl)-3-((3-methoxybenzyl)oxy)benzamide]",inhibition at 50 µM,SARS-CoV-2 M^pro [3],43.4 ± 9.1%
same,EC50,DENV serotype 2 protease,2.9 ± 0.3 µM
same,inhibition at 12.5 µM,DENV serotype 2 protease,80.4 ± 2%
"O=C(Nc1ccc2c(c1)B(O)OC2)c1cccc(OCc2ccccc2)c1 [Compound 18, 3-(Benzyloxy)-N-(1-hydroxy-1,3-dihydrobenzo[c][1,2]oxaborol-6-yl)benzamide]",Hill slope of dose-response curve,SARS-CoV-2 M^pro [3],1.39 ± 0.16
same,time dependent inhibition,SARS-CoV-2 M^pro [3],no significant increase or decrease
same,competitive binding (Cheng-Prusoff plots),SARS-CoV-2 M^pro [3],do not show competitive binding
same,passive membrane permeability (in words),[2],passive permeability
same,stability against SARS-CoV-2 M^pro,SARS-CoV-2 M^pro [4],no cleavage
same,stability against DENV-2 protease,DENV-2 protease,no decrease in the compound AUC
same,inhibition mode,SARS-CoV-2 M^pro [5],mixed inhibition mode
same,reversibility of binding,SARS-CoV-2 M^pro [6],reversible
"Cc1cccc(COc2cccc(C(=O)Nc3ccc4c(c3)B(O)OC4)c2)c1 [Compound 29, N-(1-Hydroxy-1,3-dihydrobenzo[c][1,2]oxaborol-6-yl)-3-((3-methylbenzyl)oxy)benzamide]",inhibition at 50 µM,SARS-CoV-2 M^pro [3],45.7 ± 6.3%
same,EC50,DENV serotype 2 protease,1.1 ± 0.1 µM
same,inhibition at 12.5 µM,DENV serotype 2 protease,90 ± 0.9%
"O=C(Nc1ccc2c(c1)B(O)OC2)c1cccc(OCc2ccc(Cl)cc2)c1 [Compound 32, 3-((4-Chlorobenzyl)oxy)-N-(1-hydroxy-1,3-dihydrobenzo[c][1,2]oxaborol-6-yl)benzamide]",EC50,DENV serotype 2 protease,2.4 ± 0.2 µM
same,inhibition at 12.5 µM,DENV serotype 2 protease,83.6 ± 1.7%
same,stability against DENV-2 protease,DENV-2 protease,no decrease in the compound AUC
"O=C(Nc1ccc2c(c1)B(O)OC2)c1ccc(Oc2ccccc2)cc1 [Compound 15, N-(1-Hydroxy-1,3-dihydrobenzo[c][1,2]oxaborol-6-yl)-4-phenoxybenzamide]",passive membrane permeability (in words),[2],passive permeability
same,stability against DENV-2 protease,DENV-2 protease,no decrease in the compound AUC
"O=C(Nc1cccc(C(=O)Nc2ccc3c(c2)B(O)OC3)c1)c1ccccc1 [Compound 23, 3-Benzamido-N-(1-hydroxy-1,3-dihydrobenzo[c][1,2]oxaborol-6-yl)benzamide]",stability against SARS-CoV-2 M^pro,SARS-CoV-2 M^pro [4],no cleavage
"N=C(N)Nc1ccc(C(=O)Nc2ccc3c(c2)B(O)OC3)cc1 [Compound 8, 4-guanidino-N-(1-hydroxy-1,3-dihydrobenzo[c][1,2]oxaborol-6-yl)benzamide]",Hill slope of dose-response curve,SARS-CoV-2 M^pro [3],1.14 ± 0.07
same,time dependent inhibition,SARS-CoV-2 M^pro [3],no significant increase or decrease
same,competitive binding (Cheng-Prusoff plots),SARS-CoV-2 M^pro [3],do not show competitive binding
same,stability against SARS-CoV-2 M^pro,SARS-CoV-2 M^pro [4],no cleavage
"O=C(Nc1ccc2c(c1)B(O)OC2)c1cccc(OCc2c(Cl)cccc2Cl)c1 [Compound 33, 3-((2,6-Dichlorobenzyl)oxy)-N-(1-hydroxy-1,3-dihydrobenzo[c][1,2]oxaborol-6-yl)benzamide]",inhibition at 12.5 µM,DENV serotype 2 protease,85.6 ± 4.3%
same,EC50,DENV serotype 2 protease; [7],0.54 ± 0.05 µM
same,passive membrane permeability (in words),[2],passive permeability
"O=S(=O)(Nc1ccc2c(c1)B(O)OC2)c1ccc(Cl)cc1 [Compound 11, 4-Chloro-N-(1-hydroxy-1,3-dihydrobenzo[c][1,2]oxaborol-6-yl)benzenesulfonamide]",passive membrane permeability (in words),[2],passive permeability
"O=C(Nc1ccc2c(c1)B(O)OC2)c1ccccc1OCc1ccccc1 [Compound 17, 2-(Benzyloxy)-N-(1-hydroxy-1,3-dihydrobenzo[c][1,2]oxaborol-6-yl)benzamide]",passive membrane permeability (in words),[2],passive permeability
